Article PMC12709234 (RSC Advances, 2025)

Assays:
[1] = tested on: MDCKII-hMDR1 cell monolayers; test: Permeability on MDCKII-hMDR1 cell monolayers; format: in vitro ADME, canine; settings: MDCKII-hMDR1
Summary of the method: (§1)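 MDCKII cells overexpressing human MDR1 were seeded on 96-well inserts (0.25 × 10^6 cells per mL) and grown 3 days to confluence. Monolayers were equilibrated 30 min in DPBS pH 7.4 with 1% DMSO. Test compound (10 µM) with lucifer yellow (100 µM, integrity marker) was applied apical-to-basolateral and basolateral-to-apical for 60 min at 37 °C with agitation. Both compartments, plus donor at start, were quantified by LC-MS/MS.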

[2] = tested on: P-glycoprotein (human MDR1); test: Permeability on MDCKII-hMDR1 cell monolayers; format: in vitro ADME, canine; settings: dog, MDCK-MDR1, pH 7.4
Summary of the method: as §1

[3] = Metabolic stability in mouse liver microsomes; format: in vitro ADME; settings: 1 µM, scaled from in vitro clearance
Summary of the method: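 Mouse liver microsomes were incubated in duplicate with test compound (final 1 µM, <0.1% DMSO) in 50 mM phosphate pH 7.4 at 37 °C for 1 h, with and without an NADPH regenerating system. Samples were taken at 0, 10, 20, 30, 45 and 60 min, quenched with ACN/MeOH (2:1) plus internal standard and analysed by LC-MS/MS. t1/2 came from non-linear regression; Clint was derived from it and normalized to protein. Scaling used 52.5 mg protein/g liver, 85.7 g liver/kg and LBF 131 mL min−1 kg−1.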

[4] = tested on: human tumor cell lines (Capan-1, HCT-116, LN-229, NCI-H460, DND-41, HL-60, K562, Z-138); test: Antiproliferative assays, panel of human tumor cell lines; format: cell-based
Summary of the method: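 Cells from ATCC (DND-41 from DSMZ) were grown in medium with 10% FBS in 384-well plates. Adherent lines were plated overnight first: Capan-1 at 500 and HCT-116, NCI-H460 and LN-229 at 1500 cells/well. Suspension lines were seeded onto compound: HL-60, K-562 and Z-138 at 2500 and DND-41 at 5500 cells/well. Seven concentrations, 100–0.006 µM, from DMSO stocks, 72 h. […] At least two independent experiments.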

Bcl-2 = settings: read-out: IC50 (Bcl-2); PDB 6QGK, CHEMBL4438456; cited from earlier work

Structure (SMILES) | Permeability classification [1] | Papp A→B at 60 min, 10 µM [2] [×10⁻⁶ cm/s] | Papp B→A at 60 min, 10 µM [2] [×10⁻⁶ cm/s] | % LBF predicted in vivo hepatic clearance [3] [% LBF] | antiproliferative activity (in words) ([4]; all evaluated human tumor cell lines) | Efflux classification [1] | efflux ratio at 60 min, 10 µM [2] | Papp at 60 min, 10 µM [2] [×10⁻⁶ cm/s] | IC50 ([4]; Homo sapiens, read-out: IC50 values against DND-41, HL-60, Z-138 and Capan-1) [nM] | IC50 (Bcl-2) [nM]
FC(F)(F)c1cc(OCc2cc(-c3ccccc3)no2)c2ccccc2n1 [Compound 7a, 3-Phenyl-5-(((2-(trifluoromethyl)quinolin-4-yl)oxy)methyl)isoxazole] | low to moderate | < 0.1 | 0.1 | 74 | – | – | – | – | – | –
FC(F)(F)c1cc(OCc2cc(-c3ccccn3)no2)c2ccccc2n1 [Compound 7b, 3-(Pyridin-2-yl)-5-(((2-(trifluoromethyl)quinolin-4-yl)oxy)methyl)isoxazole] | low to moderate | 6.5 | 4.6 | 87 | did not exhibit any antiproliferative effects | low | 0.7 | – | – | –
c1ccc(-c2cc(CNc3cccc4cccnc34)on2)cc1 [Compound 8a, 3-Phenyl-5-((quinolin-8-yl-azaneyl)methyl)isoxazole] | low to moderate | 1.7 | – | >97 | – | – | – | – | – | –
c1ccc(-c2cc(CNc3cccc4cccnc34)on2)nc1 [Compound 8b, N-((3-(Pyridin-2-yl)isoxazol-5-yl)methyl)quinolin-8-amine] | High | 17.2 | 27.8 | 96 | – | low | 1.6 | > 10 | – | –
FC(F)(F)c1ccc(-c2cc(CNc3cccc4cccnc34)on2)cc1 [Compound 8c, N-((3-(4-(Trifluoromethyl)phenyl)isoxazol-5-yl)methyl)quinolin-8-amine] | Low/— | < 0.1 | < 0.1 | – | – | – | – | – | – | –
Clc1ccc(-c2cc(CNc3cccc4cccnc34)on2)c(Cl)c1 [Compound 8d, N-((3-(2,4-Dichlorophenyl)isoxazol-5-yl)methyl)quinolin-8-amine] | Low/— | < 0.1 | < 0.1 | 51 | – | – | – | – | – | –
N#Cc1ccc(-c2cc(CNc3cccc4cccnc34)on2)cc1 [Compound 8e, 4-(5-((Quinolin-8-ylamino)methyl)isoxazol-3-yl)benzonitrile] | Moderate | 3.6 | 3.1 | 55 | – | low | 0.9 | – | – | –
N/C(=N\O)c1ccc(-c2cc(CNc3cccc4cccnc34)on2)cc1 [Compound 8f, (Z)-N′-hydroxy-4-(5-((quinolin-8-ylamino)methyl)isoxazol-3-yl)benzimidamide] | High | 15 | 13.7 | 53 | – | low | 0.9 | > 10 | 2100 to 4700 | –
CCCCN(CCCC)C(=O)c1cc(C)n(-c2ccccc2C(=O)N2Cc3ccccc3C[C@H]2CN)n1 [Compound J1Q, (S)-1-(2-(3-(aminomethyl)-1,2,3,4-tetrahydroisoquinoline-2-carbonyl)phenyl)-N,N-dibutyl-5-methyl-1H-pyrazole-3-carboxamide] | – | – | – | – | – | – | – | – | – | 1300
